The values that follow come from ChEMBL document CHEMBL2331266, “Five-membered iminocyclitol α-glucosidase inhibitors: synthetic, biological screening and in silico studies” (Bioorg Med Chem, 2013).

Assay [1] is described as follows: Inhibition of Saccharomyces cerevisiae alpha-glucosidase using p-nitrophenyl-alpha-D-[…] as substrate after 20 mins by UV/Vis spectrophotometric analysis. In a few lines:
(§1)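 Baker's yeast α-glucosidase at 0.04 U/mL in 0.1 M phosphate buffer, pH 6.7. Substrate was 2 mM p-nitrophenyl-α-D-glucopyranoside; the optimized Km was 0.258 mM. Inhibitors were dissolved in 2% DMSO in the same buffer and tested at up to 46 mM. Activity was read as the p-nitrophenol released. Five replicates per sample.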

Assay [2] has as its system Saccharomyces cerevisiae. Put plainly: Inhibition of Saccharomyces cerevisiae alpha-glucosidase using p-nitrophenyl-alpha-D-[…] as substrate at = / >10.9 mM after 20 mins by UV/Vis spectrophotometric analysis. In a few lines:
as §1

Assay [3] has as its system Saccharomyces cerevisiae. Put plainly: Inhibition of Saccharomyces cerevisiae alpha-glucosidase using p-nitrophenyl-alpha-D-[…] as substrate at 25 mM after 20 mins by UV/Vis spectrophotometric analysis. In a few lines: as §1

With `O[C@H]1CNC[C@@H]1O`, in assay [1], half-maximal inhibition (IC50) was put at 10.9 mM. Also, the inhibition (in general, how much of the control response was suppressed) with Saccharomyces cerevisiae [2] is above 50%.

Regarding `O[C@@H]1CN(Cc2ccccc2)C[C@H]1O`, in assay [1], the midpoint of inhibition, the IC50, lay at 25 mM. In the assay on Saccharomyces cerevisiae [2], this compound yielded an inhibition above 50%.

For `O[C@H]1CN(Cc2ccccc2)C[C@@H]1O`, in assay [1], the midpoint of inhibition, the IC50, lay at 38 mM. For the same compound, in the assay with Saccharomyces cerevisiae [2], the inhibition is above 50%.

For the compound `CC(=O)O[C@H]1CNC[C@@H]1OC(C)=O`, the IC50 (as a rule, the concentration at which inhibition is half-maximal) in assay [1] was 12.5 mM. For the same compound, the inhibition is 80% with Saccharomyces cerevisiae [3] and above 50% with Saccharomyces cerevisiae [2].

With `C[C@H]1O[C@H](O[C@H]2[C@H](O)[C@@H](O)[C@@H](O[C@H]3[C@H](O)[C@@H](O)C(O)O[C@@H]3CO)O[C@@H]2CO)[C@H](O)[C@@H](O)[C@@H]1N[C@H]1C=C(CO)[C@@H](O)[C@H](O)[C@H]1O` (stereo partly specified) [ACARBOSE], half-maximal inhibition in assay [1] (IC50) required 25 mM.

On to `CC(=O)O[C@@H]1CNC[C@H]1OC(C)=O`, for which the inhibition in the assay with Saccharomyces cerevisiae [3] amounted to 40%.
